Values after ≈ are worked out from the molar mass of the structure shown.
What was measured:
[1] = test system: Aspergillus ochraceus; assay: Ratio of ketoconazole to compound for Aspergillus ochraceus ATCC 12066; assay type: functional
[2] = test system: Salmonella typhimurium; assay: Antibacterial activity against Salmonella Typhimurium ATCC 13311 after 24 hrs by microdilution method; assay type: functional, Salmonella enterica subsp. enterica serovar Typhimurium; conditions: Salmonella enterica, ATCC 13311, 24 h
Procedure, shortened: (§1)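 Broth microdilution in 96-well plates. Bacterial suspensions were adjusted in sterile saline to 1.0 × 10⁵ CFU/ml, prepared daily and kept at 4 °C. Compound was added to LB broth with 1.0 × 10⁴ CFU per well and shaken at 160 rpm for 24 h at […] (so in the source). MIC is the lowest concentration with no visible growth under a binocular microscope. OD655 was also read. Duplicate, repeated three times.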

[3] = test system: Talaromyces funiculosus; assay: Ratio of bifonazole to compound for Penicillium funiculosum ATCC 36839; assay type: functional
[4] = test system: Aspergillus ochraceus; assay: Antifungal activity against Aspergillus ochraceus ATCC 12066 after 72 hrs by serial dilution technique; assay type: functional; conditions: ATCC 12066, 72 h
Procedure, shortened: (§2)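 Modified microdilution in 96-well plates. Fungi were kept on malt agar at 4 °C. Spores were washed off in sterile 0.85% saline with 0.1% Tween 80. Compounds were dissolved at 1 mg/ml in 5% DMSO with 0.1% Tween 80 and added to malt broth with inoculum. Plates were shaken at 160 rpm for 72 h at 28 °C. Duplicate, repeated three times.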

[5] = test system: Talaromyces funiculosus; assay: Antifungal activity against Penicillium funiculosum ATCC 36839 after 72 hrs by serial dilution technique; assay type: functional; conditions: ATCC 36839, 72 h; procedure, shortened: as §2
[6] = test system: Escherichia coli; assay: Antibacterial activity against Escherichia coli ATCC 35210 incubated for 24 hrs followed by serial sub-cultivation for 24 hrs by microdilution; assay type: functional; conditions: ATCC 35210, 24 h
Procedure, shortened: (§3)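 MBC: after the 24 h LB broth microdilution (1.0 × 10⁴ CFU per well, 160 rpm), wells were serially sub-cultured into fresh broth plates and incubated a further 24 h. MBC is the lowest concentration with no visible growth, taken as 99.5% killing of the original inoculum. Duplicate, repeated three times.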

[7] = test system: Aspergillus niger; assay: Antifungal activity against Aspergillus niger ATCC 6275 after 72 hrs by serial dilution technique; assay type: functional; conditions: ATCC 6275, 72 h; procedure, shortened: as §2
[8] = test system: Trichoderma viride; assay: Ratio of bifonazole to compound for Trichoderma viride IAM 5061; assay type: functional
[9] = test system: Staphylococcus aureus; assay: Antibacterial activity against Staphylococcus aureus ATCC 6538 after 24 hrs by microdilution method; assay type: functional; conditions: ATCC 6538, 24 h; procedure, shortened: as §1
[10] = test system: Staphylococcus aureus; assay: Antibacterial activity against Staphylococcus aureus ATCC 6538 incubated for 24 hrs followed by serial sub-cultivation for 24 hrs by microdilution method; assay type: functional; conditions: ATCC 6538, 24 h; procedure, shortened: as §3
[11] = test system: Trichoderma viride; assay: Antifungal activity against Trichoderma viride IAM 5061 after 72 hrs by serial dilution technique; assay type: functional; conditions: IAM 5061, 72 h; procedure, shortened: as §2
[12] = test system: Escherichia coli; assay: Antibacterial activity against Escherichia coli ATCC 35210 after 24 hrs by microdilution method; assay type: functional; conditions: ATCC 35210, 24 h; procedure, shortened: as §1
[13] = test system: Aspergillus ochraceus; assay: Antifungal activity against Aspergillus ochraceus after 72 hrs by serial dilution technique
[14] = test system: Penicillium ochrochloron; assay: Antifungal activity against Penicillium ochrochloron ATCC 9112 incubated for 72 hrs followed by serial sub-cultivation for 72 hrs by serial dilution technique; assay type: functional; conditions: ATCC 9112, 72 h
Procedure, shortened: (§4)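 MFC: material from 72 h malt broth microdilution wells was serially sub-cultured into fresh broth plates and incubated a further 72 h at 28 °C. Fungicidal concentration is taken from growth after sub-culture. Duplicate, repeated three times.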

[15] = test system: Listeria monocytogenes; assay: Antibacterial activity against Listeria monocytogenes NCTC 7973 after 24 hrs by microdilution method; assay type: functional; conditions: NCTC 7973, 24 h; procedure, shortened: as §1
[16] = test system: Penicillium ochrochloron; assay: Antifungal activity against Penicillium ochrochloron ATCC 9112 after 72 hrs by serial dilution technique; assay type: functional; conditions: ATCC 9112, 72 h; procedure, shortened: as §2
[17] = test system: Salmonella typhimurium; assay: Antibacterial activity against Salmonella Typhimurium ATCC 13311 incubated for 24 hrs followed by serial sub-cultivation for 24 hrs by microdilution; assay type: functional, Salmonella enterica subsp. enterica serovar Typhimurium; conditions: Salmonella enterica, ATCC 13311, 24 h; procedure, shortened: as §3
[18] = test system: Micrococcus flavus; assay: Antibacterial activity against Micrococcus flavus ATCC 10240 incubated for 24 hrs followed by serial sub-cultivation for 24 hrs by microdilution; assay type: functional; conditions: ATCC 10240, 24 h; procedure, shortened: as §3
[19] = test system: Aspergillus ochraceus; assay: Antifungal activity against Aspergillus ochraceus ATCC 12066 incubated for 72 hrs followed by serial sub-cultivation for 72 hrs by serial dilution technique; assay type: functional; conditions: ATCC 12066, 72 h; procedure, shortened: as §4
[20] = test system: Candida albicans; assay: Ratio of ketoconazole to compound for Candida albicans isolated from human; assay type: functional
[21] = test system: Micrococcus flavus; assay: Antibacterial activity against Micrococcus flavus ATCC 10240 after 24 hrs by microdilution method; assay type: functional; conditions: ATCC 10240, 24 h; procedure, shortened: as §1
[22] = test system: Enterococcus faecalis; assay: Antibacterial activity against Enterococcus faecalis isolated from human after 24 hrs by microdilution method; assay type: functional; procedure, shortened: as §1
[23] = test system: Pseudomonas aeruginosa; assay: Antibacterial activity against Pseudomonas aeruginosa ATCC 27853 after 24 hrs by microdilution method; assay type: functional; conditions: ATCC 27853, 24 h; procedure, shortened: as §1
[24] = test system: Bacillus cereus; assay: Antibacterial activity against clinical isolate of Bacillus cereus after 24 hrs by microdilution method; assay type: functional; procedure, shortened: as §1
[25] = test system: Aspergillus niger; assay: Antifungal activity against Aspergillus niger ATCC 6275 incubated for 72 hrs followed by serial sub-cultivation for 72 hrs by serial dilution technique; assay type: functional; conditions: ATCC 6275, 72 h; procedure, shortened: as §4
[26] = test system: Aspergillus niger; assay: Ratio of bifonazole to compound for Aspergillus niger ATCC 6275; assay type: functional
[27] = test system: Pseudomonas aeruginosa; assay: Ratio of ampicillin MIC to compound MIC for Pseudomonas aeruginosa ATCC 27853; assay type: functional
[28] = test system: Aspergillus flavus; assay: Antifungal activity against Aspergillus flavus ATCC 9643 after 72 hrs by serial dilution technique; assay type: functional; conditions: ATCC 9643, 72 h; procedure, shortened: as §2
[29] = test system: Listeria monocytogenes; assay: Antibacterial activity against Listeria monocytogenes NCTC 7973 incubated for 24 hrs followed by serial sub-cultivation for 24 hrs by microdilution; assay type: functional; conditions: NCTC 7973, 24 h; procedure, shortened: as §3
[30] = test system: Penicillium ochrochloron; assay: Ratio of bifonazole to compound for Penicillium ochrochloron ATCC 9112; assay type: functional
[31] = test system: Aspergillus fumigatus; assay: Antifungal activity against Aspergillus fumigatus isolated from human incubated for 72 hrs followed by serial sub-cultivation for 72 hrs by serial dilution technique; assay type: functional; procedure, shortened: as §4
[32] = test system: Aspergillus ochraceus; assay: Ratio of bifonazole to compound for Aspergillus ochraceus ATCC 12066; assay type: functional
[33] = test system: Candida albicans; assay: Antifungal activity against Candida albicans isolated from human after 72 hrs by serial dilution technique; assay type: functional; procedure, shortened: as §2
[34] = test system: Aspergillus flavus; assay: Antifungal activity against Aspergillus flavus ATCC 9643 incubated for 72 hrs followed by serial sub-cultivation for 72 hrs by serial dilution technique; assay type: functional; conditions: ATCC 9643, 72 h; procedure, shortened: as §4
[35] = test system: Penicillium ochrochloron; assay: Ratio of ketoconazole to compound for Penicillium ochrochloron ATCC 9112; assay type: functional
[36] = test system: Enterococcus faecalis; assay: Antibacterial activity against Enterococcus faecalis isolated from human incubated for 24 hrs followed by serial sub-cultivation for 24 hrs by microdilution; assay type: functional; procedure, shortened: as §3
[37] = test system: Candida albicans; assay: Ratio of bifonazole to compound for Candida albicans isolated from human; assay type: functional
[38] = test system: Trichoderma viride; assay: Antifungal activity against Trichoderma viride IAM 5061 incubated for 72 hrs followed by serial sub-cultivation for 72 hrs by serial dilution technique; assay type: functional; conditions: IAM 5061, 72 h; procedure, shortened: as §4
[39] = test system: Bacillus cereus; assay: Antibacterial activity against clinical isolate of Bacillus cereus incubated for 24 hrs followed by serial sub-cultivation for 24 hrs by microdilution; assay type: functional; procedure, shortened: as §3
[40] = test system: Pseudomonas aeruginosa; assay: Antibacterial activity against Pseudomonas aeruginosa ATCC 27853 incubated for 24 hrs followed by serial sub-cultivation for 24 hrs by microdilution; assay type: functional; conditions: ATCC 27853, 24 h; procedure, shortened: as §3
[41] = test system: Talaromyces funiculosus; assay: Antifungal activity against Penicillium funiculosum ATCC 36839 incubated for 72 hrs followed by serial sub-cultivation for 72 hrs by serial dilution technique; assay type: functional; conditions: ATCC 36839, 72 h; procedure, shortened: as §4
[42] = test system: Aspergillus fumigatus; assay: Ratio of ketoconazole to compound for Aspergillus fumigatus isolated from human; assay type: functional
[43] = test system: Candida albicans; assay: Antifungal activity against Candida albicans isolated from human incubated for 72 hrs followed by serial sub-cultivation for 72 hrs by serial dilution technique; assay type: functional; procedure, shortened: as §4

## CCNc1nc(C)c(C(=O)/C=C/c2ccc(F)cc2)s1
[1]
  Ratio: 10
[2]
  MIC: 51.7 µM (≈ 15 µg/mL)
[3]
  Ratio: 10
[4]
  MIC: 68.9 µM (≈ 20 µg/mL)
[5]
  MIC: 34.5 µM (≈ 10 µg/mL)
[6]
  MBC: 68.9 µM (≈ 20 µg/mL)
[7]
  MIC: 34.5 µM (≈ 10 µg/mL)
[8]
  Ratio: 10
[9]
  MIC: 68.9 µM (≈ 20 µg/mL)
[10]
  MBC: 68.9 µM (≈ 20 µg/mL)
[11]
  MIC: 34.5 µM (≈ 10 µg/mL)
[12]
  MIC: 51.7 µM (≈ 15 µg/mL)
[13]
  MIC: 51.7 µM (≈ 15 µg/mL)
[14]
  MFC: 86.2 µM (≈ 25 µg/mL)
[15]
  MIC: 86.2 µM (≈ 25 µg/mL)
[16]
  MIC: 68.9 µM (≈ 20 µg/mL)
[17]
  MBC: 51.7 µM (≈ 15 µg/mL)
[18]
  MBC: 68.9 µM (≈ 20 µg/mL)
[19]
  MFC: 86.2 µM (≈ 25 µg/mL)
[20]
  Ratio: 10
[21]
  MIC: 51.7 µM (≈ 15 µg/mL)
[22]
  MIC: 51.7 µM (≈ 15 µg/mL)
[23]
  MIC: 68.9 µM (≈ 20 µg/mL)
[24]
  MIC: 86.2 µM (≈ 25 µg/mL)
[25]
  MFC: 51.7 µM (≈ 15 µg/mL)
[26]
  Ratio: 10
[27]
  Ratio: 10
[28]
  MIC: 68.9 µM (≈ 20 µg/mL)
[29]
  MBC: 103 µM (≈ 30 µg/mL)
[30]
  Ratio: 10
[31]
  MFC: 68.9 µM (≈ 20 µg/mL)
[32]
  Ratio: 10
[33]
  MIC: 34.5 µM (≈ 10 µg/mL)
[34]
  MFC: 86.2 µM (≈ 25 µg/mL)
[35]
  Ratio: 10
[36]
  MBC: 68.9 µM (≈ 20 µg/mL)
[37]
  Ratio: 10
[38]
  MFC: 68.9 µM (≈ 20 µg/mL)
[39]
  MBC: 86.2 µM (≈ 25 µg/mL)
[40]
  MBC: 68.9 µM (≈ 20 µg/mL)
[41]
  MFC: 68.9 µM (≈ 20 µg/mL)
[42]
  Ratio: 10
[43]
  MFC: 68.9 µM (≈ 20 µg/mL)

## CCNc1nc(C)c(C(=O)/C=C/c2cccc(F)c2)s1
[1]
  Ratio: 10
[2]
  MIC: 51.7 µM (≈ 15 µg/mL)
[3]
  Ratio: 10
[4]
  MIC: 68.9 µM (≈ 20 µg/mL)
[5]
  MIC: 34.5 µM (≈ 10 µg/mL)
[6]
  MBC: 86.2 µM (≈ 25 µg/mL)
[7]
  MIC: 34.5 µM (≈ 10 µg/mL)
[8]
  Ratio: 10
[9]
  MIC: 68.9 µM (≈ 20 µg/mL)
[10]
  MBC: 103 µM (≈ 30 µg/mL)
[11]
  MIC: 34.5 µM (≈ 10 µg/mL)
[12]
  MIC: 68.9 µM (≈ 20 µg/mL)
[13]
  MIC: 34.5 µM (≈ 10 µg/mL)
[14]
  MFC: 68.9 µM (≈ 20 µg/mL)
[15]
  MIC: 86.2 µM (≈ 25 µg/mL)
[16]
  MIC: 34.5 µM (≈ 10 µg/mL)
[17]
  MBC: 51.7 µM (≈ 15 µg/mL)
[18]
  MBC: 86.2 µM (≈ 25 µg/mL)
[19]
  MFC: 86.2 µM (≈ 25 µg/mL)
[20]
  Ratio: 10
[21]
  MIC: 34.5 µM (≈ 10 µg/mL)
[22]
  MIC: 51.7 µM (≈ 15 µg/mL)
[23]
  MIC: 68.9 µM (≈ 20 µg/mL)
[24]
  MIC: 51.7 µM (≈ 15 µg/mL)
[25]
  MFC: 68.9 µM (≈ 20 µg/mL)
[26]
  Ratio: 10
[27]
  Ratio: 10
[28]
  MIC: 68.9 µM (≈ 20 µg/mL)
[29]
  MBC: 86.2 µM (≈ 25 µg/mL)
[30]
  Ratio: 10
[31]
  MFC: 68.9 µM (≈ 20 µg/mL)
[32]
  Ratio: 10
[33]
  MIC: 34.5 µM (≈ 10 µg/mL)
[34]
  MFC: 86.2 µM (≈ 25 µg/mL)
[35]
  Ratio: 10
[36]
  MBC: 68.9 µM (≈ 20 µg/mL)
[37]
  Ratio: 10
[38]
  MFC: 68.9 µM (≈ 20 µg/mL)
[39]
  MBC: 68.9 µM (≈ 20 µg/mL)
[40]
  MBC: 68.9 µM (≈ 20 µg/mL)
[41]
  MFC: 68.9 µM (≈ 20 µg/mL)
[42]
  Ratio: 10
[43]
  MFC: 68.9 µM (≈ 20 µg/mL)
